Data set [1] has as its target T1, High affinity nerve growth factor receptor (Homo sapiens, UniProt P04629). Put plainly: Inhibition of TRKA in human KM-12-LUC cells assessed as reduction in AKT phosphorylation at T308 residue after 2 hrs by Western blot analysis. Format: cell-based, KM12-Luc. The method, boiled down:
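KM-12-LUC (TPM3-TRKA fused colon cancer cells) grown in RPMI 1640 with 10% FBS and 1% penicillin/streptomycin at 37 °C under 5% CO2. Serially diluted compound added for 2 h. Lysates western blotted for phospho-AKT (T308/S473) and phospho-ERK1/2 (T202/Y204).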
Target sequence in this assay (P04629 whole entry, the tested form may be a part): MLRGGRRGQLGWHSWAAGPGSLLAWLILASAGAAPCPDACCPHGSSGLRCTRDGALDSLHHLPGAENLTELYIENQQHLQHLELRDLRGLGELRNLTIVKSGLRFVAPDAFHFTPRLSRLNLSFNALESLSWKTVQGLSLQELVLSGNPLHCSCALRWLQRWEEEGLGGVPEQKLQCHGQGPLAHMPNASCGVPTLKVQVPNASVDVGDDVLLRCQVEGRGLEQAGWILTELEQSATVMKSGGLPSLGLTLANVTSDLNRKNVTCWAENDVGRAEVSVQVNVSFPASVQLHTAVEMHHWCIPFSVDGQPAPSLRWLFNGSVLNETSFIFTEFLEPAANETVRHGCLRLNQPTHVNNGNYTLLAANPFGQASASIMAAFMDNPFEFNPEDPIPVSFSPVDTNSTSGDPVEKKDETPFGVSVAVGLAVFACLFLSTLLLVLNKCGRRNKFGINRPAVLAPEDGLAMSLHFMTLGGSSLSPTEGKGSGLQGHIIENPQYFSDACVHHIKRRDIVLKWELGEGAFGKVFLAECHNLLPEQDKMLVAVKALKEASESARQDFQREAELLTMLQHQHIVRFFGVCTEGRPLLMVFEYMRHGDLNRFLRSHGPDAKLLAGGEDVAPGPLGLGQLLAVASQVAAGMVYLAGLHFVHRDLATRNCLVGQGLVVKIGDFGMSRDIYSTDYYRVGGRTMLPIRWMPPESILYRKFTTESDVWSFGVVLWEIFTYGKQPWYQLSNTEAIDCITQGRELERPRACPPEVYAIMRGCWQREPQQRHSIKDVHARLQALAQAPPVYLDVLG

The nature of data set [2]: Half life in mouse at 10 mg/kg, po. The class given is ADME, organism-based. Particulars: in vivo.
Data set [3] is described as follows: Toxicity in mouse xenografted with mouse BAF3 cells harboring […] TRKA-F589L mutant assessed as effect on abnormal behaviour at 40 to 80 mg/kg, po administered once daily for 10 days. The class given is organism-based. Particulars: in vivo, 240 h, dose 40-80 mg/kg/day, time 10 day. In short, it runs like this:
(§1)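 nu/nu mice were given subcutaneous right-flank implants in 1:1 DMEM/matrigel: 1 million BaF3 fusion cells or 5 million KM-12-LUC cells. Oral gavage started at 150–200 mm3 (xenograft) or 200–400 mm3 (allograft). Dosing used 40 or 80 mg/kg in HKI vehicle (0.5% methylcellulose/0.4% Tween 80 in ddH2O), with 5 mice per group. Body weight was recorded daily and behaviour observed.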

A short description of data set [4]: Apparent clearance in Beagle dog at 1 mg/kg, iv. Format: ADME, organism-based, Canis lupus familiaris. Particulars: in vivo.
Data set [5] is described as follows: Half life in Beagle dog at 5 mg/kg, po. The class given is ADME, organism-based, Canis lupus familiaris. Particulars: in vivo.
Data set [6] can be described thus: Half life in Sprague-Dawley rat at 1 mg/kg, iv. Format: ADME, organism-based. Particulars: in vivo.
In data set [7] the target is T1, High affinity nerve growth factor receptor. Put plainly: Inhibition of wild type TEL fused TRKA (unknown origin) transfected in mouse BAF3 cells assessed as growth inhibition after 72 hrs by CCK8 assay. The class given is cell-based. On the technique in general: Tetrazolium assays rely on reduction of a dye to a coloured formazan, in cell work by metabolically active cells.
Target sequence in this assay (P04629 33-796 limits assumed): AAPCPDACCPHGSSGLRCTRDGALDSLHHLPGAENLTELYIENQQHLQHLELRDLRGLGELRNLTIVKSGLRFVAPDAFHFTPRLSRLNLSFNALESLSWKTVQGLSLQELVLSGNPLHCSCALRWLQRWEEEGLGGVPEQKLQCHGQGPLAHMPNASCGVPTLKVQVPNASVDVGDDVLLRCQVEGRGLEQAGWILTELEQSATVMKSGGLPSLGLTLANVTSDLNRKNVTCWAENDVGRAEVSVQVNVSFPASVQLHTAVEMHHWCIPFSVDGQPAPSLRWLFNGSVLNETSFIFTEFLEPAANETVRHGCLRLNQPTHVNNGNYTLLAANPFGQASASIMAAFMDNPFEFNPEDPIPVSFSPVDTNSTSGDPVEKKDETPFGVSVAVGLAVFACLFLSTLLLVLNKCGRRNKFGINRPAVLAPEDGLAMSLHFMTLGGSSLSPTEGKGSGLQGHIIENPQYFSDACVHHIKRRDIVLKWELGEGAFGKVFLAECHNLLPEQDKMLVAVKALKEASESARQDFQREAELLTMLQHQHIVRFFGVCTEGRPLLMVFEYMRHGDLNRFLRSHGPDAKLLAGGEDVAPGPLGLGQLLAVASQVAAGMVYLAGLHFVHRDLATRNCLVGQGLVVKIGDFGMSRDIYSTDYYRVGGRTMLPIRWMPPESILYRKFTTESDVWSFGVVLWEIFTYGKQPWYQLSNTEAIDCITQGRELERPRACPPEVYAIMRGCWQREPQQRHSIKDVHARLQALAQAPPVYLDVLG

Data set [8] can be described thus: Toxicity in mouse xenografted with mouse BAF3 cells harboring […] TRKA-G667S mutant assessed as effect on abnormal behaviour at 40 to 80 mg/kg, po administered twice daily for 10 days. The class given is organism-based. Particulars: in vivo, 240 h, dose 40-80 mg/kg, time 10 day. In short, it runs like this: as §1
The nature of data set [9]: Toxicity in mouse xenografted with human […] cells assessed as effect on body weight at 40 to 80 mg/kg, po administered once daily for 10 days. Format: organism-based. Particulars: in vivo, 240 h, dose 40-80 mg/kg/day, time 10 day. The method, boiled down: as §1
On the technique in general: In xenograft studies the graft and the host belong to different species.

Data set [10] can be described thus: Cmax in mouse at 10 mg/kg, po. The class given is ADME, organism-based. More on the design: route oral, dose 10 mg/kg. Particulars: in vivo.
The target of data set [11] is T1, High affinity nerve growth factor receptor. Nature of the data set: Inhibition of TEL fused wild type TRKA (unknown origin) transfected in mouse BaF3 cells assessed as reduction in phosphorylation at Y490 residue after 2 hrs by Western blot analysis. Format: cell-based. In short, it runs like this: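 Isogenic BaF3 lines, made in-house, grown in RPMI 1640 with 10% FBS and 1% penicillin/streptomycin at 37 °C under 5% CO2. Serially diluted compound added for 2 h. Cells collected and lysed, and lysates analysed by western blotting for phospho-TRK. EC50 derived from the blots.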
(In western blotting, separated proteins are transferred to a membrane and probed.)
Target sequence in this assay (P04629 whole entry, the tested form may be a part): as the sequence (P04629 whole entry, the tested form may be a part) above

A short description of data set [12]: Toxicity in mouse xenografted with mouse BAF3 cells harboring TEL fused TRKB assessed as effect on body weight at 40 to 80 mg/kg, po administered once daily for 10 days. Format: organism-based. Particulars: in vivo, 240 h, dose 40-80 mg/kg/day, time 10 day. In short, it runs like this:
as §1

In data set [13] the test system is KM12-Luc. Put plainly: Induction of cell cycle arrest in human KM-12-LUC cells assessed as accumulation at G0/G1 phase at 0.01 to 10 uM after 24 hrs by PI/RNase staining based flow cytometric analysis. The class given is functional. Particulars: dose 0.01-10 µM. In short, it runs like this: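 KM-12-LUC cells treated with DMSO or serially diluted compound. Cells fixed in cold 70% ethanol overnight at −20 °C, then stained with PI/RNase buffer. Cell cycle distribution measured by flow cytometry.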

Data set [14] has as its system KM12-Luc. Put plainly: Antitumor activity against human […] cells xenografted in nude mouse assessed as tumor growth inhibition administered orally once daily for 10 days relative to control. Format: functional, cell-based. Particulars: dose 40-80 mg/kg/day, time 10.0 day. The method, boiled down:
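Nu/nu mice given 5 million KM-12-LUC cells in DMEM, 1:1 with matrigel, injected subcutaneously into the right flank; oral gavage started at tumor size 150–200 mm³, 5 mice per group, compound in 0.5% methylcellulose/0.4% Tween 80 in ddH₂O; body weight and tumor volume [(W²×L)/2] measured daily; TGI versus vehicle.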

Data set [15] deals with T1, High affinity nerve growth factor receptor. Nature of the data set: Inhibition of human TRKA by Z-LYTE or ADP-Glo assay. The method, boiled down: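 Purified kinase proteins tested biochemically in Z'LYTE or ADP-Glo format.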
Target sequence in this assay (P04629 whole entry, the tested form may be a part): as above
The test system of data set [16] is BaF3. Nature of the data set: Antitumor activity against mouse BAF3 cells harboring TEL fused TRKB allografted in nude mouse assessed as tumor growth inhibition at 80 mg/kg, po administered once daily for 10 days relative to control. Format: functional. Particulars: 240 h, time 10 day, read-out: TGI. The method, boiled down:
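Nu/nu mice given 1 million BaF3 cells (TEL-TRKA, TEL-TRKB, TEL-TRKC, LMNA-TRKA-F589L or LMNA-TRKA-G667S) in DMEM, 1:1 with matrigel, injected subcutaneously into the right flank; oral gavage began at 200–400 mm³, 5 mice per group, compound in 0.5% methylcellulose/0.4% Tween 80 in ddH₂O, 10 days; tumor volume [(W²×L)/2] and body weight recorded daily; TGI versus vehicle.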

Data set [17] in a line: Inhibition of LMNA fused TRKA G667S mutant (unknown origin) transfected in mouse BaF3 cells assessed as reduction in phosphorylation at Y490 residue after 2 hrs by Western blot analysis. Particulars: Homo sapiens, BaF3, 2 h.

Results on one compound are retold here after ChEMBL document CHEMBL4765452, “Discovery of (E)-N-(4-methyl-5-(3-(2-(pyridin-2-yl)vinyl)-1H-indazol-6-yl)thiazol-2-yl)-2-(4-methylpiperazin-1-yl)acetamide (IHMT-TRK-284) as a novel orally available type II TRK kinase inhibitor capable of overcoming multiple resistant mutants” (Eur J Med Chem, 2020).

Structures are written as SMILES. Active and inactive are the calls of the source. The calls are words filed in the database; no cut-off is given here. Bounds are passed on as bounds.

As to `Cc1nc(NC(=O)CN2CCN(C)CC2)sc1-c1ccc2c(/C=C/c3ccccn3)n[nH]c2c1`, the figures for the EC50 in data set [1], in [11] and in data set [17] were less than 30 nM, 26 nM and 74 nM, respectively. Moreover, the values for the t1/2 in data set [2], in data set [5] and in data set [6] were 3.4 h, 11.8 h and 2.7 h, respectively. Moreover, the Activity entry is “Non-Toxic” in data set [3]; “Non-Toxic” in data set [8]; “Non-Toxic” in [9]; “Non-Toxic” in data set [12]; “Dose-dependent effect” in data set [14]. The CLz/F in data set [4] was determined as 2861 mL/h/kg. Moreover, the GI50 in data set [7] stood at 8.5 nM. In [10], this compound gave a Cmax of 258 ng/mL. Also, the outcome in data set [13] was Active. In addition, the IC50 in [15] was determined as 10.5 nM. Besides, in [16], the inhibition in vivo at 80 mg/kg/day came out at 92.7%.

Broadly, the EC50 is the concentration needed to bring the measured effect to its halfway point. As a reminder, the GI50 is the concentration that inhibits growth by half. Usually Cmax stands for the highest concentration seen after dosing. In general, IC50 refers to the point on the concentration scale where inhibition reaches its midpoint.
